Experiment [1] addresses T1, Adenosine receptor A1 (Homo sapiens) (UniProt P30542).
T1 sequence (whole entry): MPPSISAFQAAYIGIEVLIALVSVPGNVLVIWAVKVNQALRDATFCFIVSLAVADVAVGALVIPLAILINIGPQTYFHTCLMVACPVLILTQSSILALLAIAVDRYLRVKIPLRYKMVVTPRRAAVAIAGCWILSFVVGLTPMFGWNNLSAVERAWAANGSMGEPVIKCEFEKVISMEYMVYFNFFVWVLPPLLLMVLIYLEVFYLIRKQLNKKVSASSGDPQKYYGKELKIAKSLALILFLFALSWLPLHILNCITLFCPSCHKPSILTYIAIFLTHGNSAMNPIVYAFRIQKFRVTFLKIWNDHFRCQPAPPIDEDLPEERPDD
The experiment can be described thus: Inverse agonist activity at human adenosine A1 receptor expressed in CHO cells assessed as cAMP accumulation at 10 uM measured after 150 mins in presence of [3H]cAMP by scintillation counting method relative to control. The format is functional, cell-based. The essentials: (§1)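 Intact CHO cells expressing human A1, A2B or A3 receptor (grown in DMEM F12) exposed to test compound at 10 μM under basal conditions, no agonist; cAMP measured by competitive protein binding with [3H]-cAMP. Result as percent of basal cAMP (basal = 100%); mean ± SEM.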

Experiment [2] deals with T2, Adenosine receptor A3 (Homo sapiens) (UniProt P0DMS8).
T2 sequence (whole entry): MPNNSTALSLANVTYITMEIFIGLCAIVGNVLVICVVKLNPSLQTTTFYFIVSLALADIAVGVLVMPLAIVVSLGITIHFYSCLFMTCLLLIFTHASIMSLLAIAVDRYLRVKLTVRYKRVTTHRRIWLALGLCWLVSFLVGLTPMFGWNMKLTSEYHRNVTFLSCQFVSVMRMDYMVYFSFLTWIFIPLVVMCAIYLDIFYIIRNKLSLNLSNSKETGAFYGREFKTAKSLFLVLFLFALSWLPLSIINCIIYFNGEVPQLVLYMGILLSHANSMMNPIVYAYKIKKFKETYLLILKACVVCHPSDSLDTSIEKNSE
The experiment is described as follows: Inverse agonist activity at human adenosine A3 receptor expressed in CHO cells assessed as cAMP accumulation at 10 uM measured after 150 mins in presence of [3H]cAMP by scintillation counting method relative to control. The format is functional, cell-based. The essentials:
as §1

The target of experiment [3] is T3, Adenosine receptor A2b (Homo sapiens) (UniProt P29275).
T3 sequence (whole entry): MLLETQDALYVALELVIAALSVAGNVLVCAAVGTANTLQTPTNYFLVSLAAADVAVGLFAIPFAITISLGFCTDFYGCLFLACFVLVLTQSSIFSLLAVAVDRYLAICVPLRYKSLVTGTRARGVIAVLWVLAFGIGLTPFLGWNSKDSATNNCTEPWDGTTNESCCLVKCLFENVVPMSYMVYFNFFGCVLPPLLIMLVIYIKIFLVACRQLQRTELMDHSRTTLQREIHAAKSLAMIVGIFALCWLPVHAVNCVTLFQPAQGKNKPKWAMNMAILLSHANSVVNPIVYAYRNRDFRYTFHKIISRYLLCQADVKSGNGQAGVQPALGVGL
The experiment can be described thus: Inverse agonist activity at human adenosine A2B receptor expressed in CHO cells assessed as cAMP accumulation at 10 uM measured after 150 mins in presence of [3H]cAMP by scintillation counting method relative to control. The format is functional, cell-based. Summed up: as §1

A further experiment addresses T4, Adenosine receptor A1 (Homo sapiens, UniProt P30542).
T4 sequence (P30542 whole entry): T1 sequence (whole entry)
The experiment is described as follows: Displacement of [3H]DPCPX from human adenosine A1 receptor expressed in CHO cell membranes measured after 90 mins by scintillation counting method.

Another experiment deals with T5, Adenosine receptor A2b (Homo sapiens, UniProt P29275).
T5 sequence (P29275 whole entry): T3 sequence (whole entry)
The experiment can be described thus: Antagonist activity at human adenosine A2B receptor expressed in CHO cells assessed as inhibition of NECA-stimulated cAMP accumulation measured after 150 mins in presence of [3H]cAMP by scintillation counting method.

For experiment [4], the target named is T6, Adenosine receptor A2a (Homo sapiens, UniProt P29274). The experiment is described as follows: Displacement of [3H]ZM241385 from human adenosine A2A receptor expressed in CHO cell membranes measured after 60 mins by scintillation counting method.
T6 sequence (P29274 whole entry): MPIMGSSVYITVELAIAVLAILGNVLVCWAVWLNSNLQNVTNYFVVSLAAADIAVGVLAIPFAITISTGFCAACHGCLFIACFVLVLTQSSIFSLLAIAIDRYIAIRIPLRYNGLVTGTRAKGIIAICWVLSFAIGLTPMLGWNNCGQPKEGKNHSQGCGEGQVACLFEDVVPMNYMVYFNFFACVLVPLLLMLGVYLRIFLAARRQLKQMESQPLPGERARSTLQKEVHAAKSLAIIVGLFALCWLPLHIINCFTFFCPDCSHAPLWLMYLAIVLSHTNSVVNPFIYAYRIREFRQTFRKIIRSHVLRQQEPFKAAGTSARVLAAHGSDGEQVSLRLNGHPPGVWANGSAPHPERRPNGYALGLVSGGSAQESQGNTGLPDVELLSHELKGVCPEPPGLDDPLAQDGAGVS
Another experiment concerns the target T7, Adenosine receptor A3 (Homo sapiens, UniProt P0DMS8).
T7 sequence (P0DMS8 whole entry): T2 sequence (whole entry)
The experiment can be described thus: Displacement of [125I]AB-MECA from human adenosine A3 receptor expressed in CHO cell membranes measured after 120 mins by scintillation counting method. Summed up: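 Membranes from CHO cells transfected with the human receptor (A1 or A3) competed against [3H]DPCPX (A1) or [125I]AB-MECA (A3) over a range of test concentrations, per earlier-described method; percent inhibition taken at 10 μM.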

The target of experiment [5] is T6, Adenosine receptor A2a. The experiment is described as follows: Antagonist activity against human adenosine A2A receptor expressed in CHO cells assessed as inhibition of CGS21680-stimulated cAMP accumulation measured after 150 mins in presence of [3H]cAMP by scintillation counting method. The format is functional, cell-based.
Experiment [6] addresses T6, Adenosine receptor A2a. The experiment can be described thus: Inverse agonist activity at human adenosine A2A receptor expressed in CHO cells assessed as inhibition of cAMP accumulation measured after 150 mins in presence of [3H]cAMP by scintillation counting method. The format is functional, cell-based.

pIC50, pKi: −log10 of the molar value.

With `Nc1nc(NCc2ccncc2)nc2sc(-c3ccco3)nc12`, the Activity in experiment [1] is 103%; in experiment [2], 102%; in [3], 103%.
Take `Cc1ccc(-c2nc3c(N)nc(NCc4cccs4)nc3s2)o1`: the negative logarithm of the Ki (pKi) on Adenosine receptor A1 was 7.15; on Adenosine receptor A2a [4] it was 7.47; on Adenosine receptor A3 it was 7.82. Also, at Adenosine receptor A2b, the pIC50 is 7.04.
Take `Nc1nc(NCc2ccco2)nc2sc(-c3ccco3)nc12`: the Activity in [1] stood at 101%; in experiment [2] it was 104%; in experiment [3], 101%. This molecule also gave a KiH at Adenosine receptor A2a [4] of 39 fM. The molecule further displayed a KiL on Adenosine receptor A2a [4] of 1.73 nM.
For `COc1ccccc1CNc1nc(N)c2nc(-c3cccs3)sc2n1`, the negative logarithm of the Ki (pKi) on Adenosine receptor A1 is 7.76; at Adenosine receptor A2a [4], 8.65; on Adenosine receptor A3 it was 6.56. Moreover, the pIC50 at Adenosine receptor A2a [5] was 8.36; at Adenosine receptor A2a [6], 8.47; on Adenosine receptor A2b, 5.34. Besides, the Activity in [1] is 99%; in [2] it was 103%; in experiment [3] it was 106%.
As for `COc1cccc(CNc2nc(N)c3nc(-c4cccs4)sc3n2)c1`, the negative logarithm of the Ki (pKi) was 7.43 on Adenosine receptor A1, 7.66 on Adenosine receptor A2a [4] and 6.37 at Adenosine receptor A3. Moreover, the negative logarithm of the IC50 (pIC50) on Adenosine receptor A2b is 5.56.
On to `Nc1nc(NCc2ccccn2)nc2sc(-c3ccco3)nc12`, for which the Activity in [1] turned out to be 103%; in [2], 101%; in [3], 98%.
Take `Nc1nc(NCc2cccnc2)nc2sc(-c3ccco3)nc12`: the results for the Activity in experiment [1], in [2] and in experiment [3] were 96%, 100% and 97%, respectively. This molecule registered a KiH on Adenosine receptor A2a [4] of 217 fM. The molecule further displayed a KiL on Adenosine receptor A2a [4] of 0.68 nM.
Turning to `Nc1nc(NCc2cccs2)nc2sc(-c3ccco3)nc12`, the Activity amounted to 98% in [1], 96% in [2] and 99% in experiment [3]. The KiH on Adenosine receptor A2a [4] amounted to 10.7 fM. The molecule further yielded a KiL on Adenosine receptor A2a [4] of 3.82 nM.
`COc1ccccc1CNc1nc(N)c2nc(-c3ccc(C)o3)sc2n1`: the pKi on Adenosine receptor A1 was 7.54; on Adenosine receptor A2a [4], 7.70; at Adenosine receptor A3, 6.85. Besides, the negative-log IC50 (pIC50) on Adenosine receptor A2b is 6.41.
The corresponding values for `COc1cccc(CNc2nc(N)c3nc(-c4ccc(C)o4)sc3n2)c1` are 7.15, 6.84, 6.80 and 6.92.
Consider `Nc1nc(NCc2cnccn2)nc2sc(-c3ccco3)nc12`, for which the Activity was 102% in [1], 98% in [2] and 102% in experiment [3].
Consider `Nc1nc(NCc2cccs2)nc2sc(-c3cccs3)nc12`, for which the negative-log Ki (pKi) on Adenosine receptor A1 was 7.14; at Adenosine receptor A2a [4], 8.00; at Adenosine receptor A3 it was 7.42. In addition, the pIC50 was 7.75 on Adenosine receptor A2a [5], 7.88 on Adenosine receptor A2a [6] and 6.26 on Adenosine receptor A2b. The values for the Activity in [1], in experiment [2] and in [3] were 97%, 99% and 96%, respectively.
As to `Nc1nc(NCCc2ccc(O)cc2)nc2nc(-c3ccco3)nn12`, the Activity in experiment [1] is 101%; in experiment [2], 105%.
For the molecule `Nc1nc(NCCc2ccco2)nc2sc(-c3ccco3)nc12`, the values for the Activity in experiment [1], in [2] and in experiment [3] were 95%, 97% and 103%, respectively.
For `Nc1nc(NCc2ccsc2)nc2sc(-c3ccco3)nc12` the same measures were 98%, 105% and 99%.
For `Nc1nc(NCCc2cccs2)nc2sc(-c3ccco3)nc12`, the figures for the Activity in experiment [1], in experiment [2] and in experiment [3] were 100%, 94% and 99%, respectively. On Adenosine receptor A2a [4], the KiH amounted to 10.6 fM. This molecule also yielded a KiL on Adenosine receptor A2a [4] of 18 nM.
Turning to `Nc1nc(NCCc2cccnc2)nc2sc(-c3ccco3)nc12`, the Activity in experiment [1] stood at 102%; in experiment [2] it was 102%; in [3] it was 97%.
